HTRA1 inhibitor: HTRA1 serine protease inhibitors, primary screen, biochemical, fluorescence polarization, HTS | Q92743 | recombinant HTRA1, FP-rhodamine activity-based probe | inhibition, % at 5.96 µM | actives 0.5% (n = 340,000) | AID 504803, 2011; in the data active means inhibition above about 36%;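 further: 0% = enzyme with DMSO and 100% = wells lacking enzyme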
Target sequence (Q92743 whole entry, looked up): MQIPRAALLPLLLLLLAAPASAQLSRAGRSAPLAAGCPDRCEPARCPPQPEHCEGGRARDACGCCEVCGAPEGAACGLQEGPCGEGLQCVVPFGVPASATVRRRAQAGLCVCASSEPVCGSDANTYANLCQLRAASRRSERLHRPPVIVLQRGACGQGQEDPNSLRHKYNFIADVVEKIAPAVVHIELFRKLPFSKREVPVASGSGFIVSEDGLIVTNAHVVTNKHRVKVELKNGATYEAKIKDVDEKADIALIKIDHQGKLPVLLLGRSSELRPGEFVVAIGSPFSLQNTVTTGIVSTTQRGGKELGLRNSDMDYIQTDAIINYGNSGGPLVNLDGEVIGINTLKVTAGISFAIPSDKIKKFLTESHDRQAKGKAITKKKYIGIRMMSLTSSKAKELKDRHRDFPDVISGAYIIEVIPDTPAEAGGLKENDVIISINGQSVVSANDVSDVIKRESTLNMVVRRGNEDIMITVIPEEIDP
ABHD4 inh: ABHD4 inhibitors, primary screen, biochemical, fluorescence polarization, mouse | purified mABHD4, FP-Rh probe fluorescence polarization | inhibition, % at 8.92 µM | actives 0.54% (n = 370,000) | AID 720543, 2013;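 active means inhibition exceeding the mean over every tested compound plus 3 SD, cut at about 30% in these data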;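 further: 0% = plate median of compound wells and 100% = S159A mutant with DMSO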
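Test system: mABHD4 protein; Read-out basis: % inhibition; Incubation: 45 min + 60 min at 25 °C; Repeats: single replicate; Technique: fluorescence polarization with parallel and perpendicular emission, 525/598 nm; Compound: 8.92 µM, single dose; Benchmarks: full inhibition S159A mutant plus DMSO, zero as sample-well median.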
TCR CD3 inh: inhibitors of human TCR-CD3 interaction, primary screen, biochemical, fluorescence, TAMRA-labeled TCR probe; T-cell receptor (TCR); inhibition, % at 9.4 µM; actives 0.37% (n = 360,000); AID 651800, 2012; in the data active means inhibition above about 19%;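 further: recombinant mutant TCR 2C K166C tagged with TAMRA read by polarization; 0% = receptor in buffer alone and 100% = receptor with positive control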
SIAE inh: human SIAE inhibitors, primary screen, biochemical, fluorescence polarization, FP-Rh probe, 1536-well HTS | inhibition, % at 9.66 µM | SIAE FP-Rh probe binding | actives 0.69% (n = 370,000) | AID 1053197, 2014 | Sialate O-acetylesterase (Homo sapiens), Q9HAT2;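 active means inhibition above a cutoff: mean of compounds within the control limits plus 3 SD of those, cut at about 17% in these data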;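 further: 0% = plate median of compound wells and 100% = probe without SIAE protein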
pPAFAH inh: pPAFAH enzyme inhibitors, primary screen, biochemical, fluorescence polarization, human. inhibition, % at 3.39 µM. actives 1.5% (n = 330,000). recombinant pPAFAH, FP-rhodamine probe fluorescence polarization. Platelet-activating factor acetylhydrolase (Homo sapiens), Q13093. AID 463082, 2010;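 active means inhibition above the mean inhibition across the screen plus 3 SD, cut at about 25% in these data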;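 further: inhibitors block binding of the rhodamine activity-based probe so polarization drops; 0% = enzyme with DMSO and 100% = wells lacking pPAFAH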
SIAE inh conf: human SIAE inhibitors, retest, confirmation, biochemical, fluorescence polarization, FP-Rh probe, triplicate | actives 13% (n = 2,300) | inhibition, % at 9.66 µM | AID 1117263, 2014 | shares compounds with SIAE inh | SIAE FP-Rh activity-based probe;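 active means mean inhibition of the replicates above the hit cutoff set in the primary screen, cut at about 17% in these data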;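 further: 0% = SIAE with DMSO and probe and 100% = probe without SIAE; inhibitors lower polarization as more probe stays unbound to SIAE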
Starred values were filed as active, the others as inactive; nt = not tested or not shown. Rows were chosen to be rich in hits. Some 2.3% of all compounds tested hit in one or more screens of this group.

SMILES | HTRA1 inhibitor | ABHD4 inh | TCR CD3 inh | SIAE inh | pPAFAH inh | SIAE inh conf
O=C(COC(=O)c1cccnc1)c1ccc(Cl)cc1 | -6.8 | 2.1 | -4.0 | 18.0* | 3.8 | -4.0
O=C1NC(=O)C2(N1)c1ccccc1-c1ccccc12 | 2.4 | -2.6 | -2.6 | -0.5 | nt | nt
CCCc1cc(=O)oc2cc(C)cc(OCC(=O)NCc3cccnc3)c12 | -6.0 | -0.1 | 2.1 | 17.5* | -1.5 | 1.3
Oc1ccc(/C=N/Nc2ccnc3cc(Cl)ccc23)c(O)c1 | 9.7 | 14.6 | -10.7 | 27.0* | 3.4 | 35.8*
CSc1nnc(C)c(/C=C/NOCc2ccc(Cl)cc2)n1 | -2.5 | 5.0 | 8.2 | 18.5* | 0.3 | 0.1
O=C(CCc1c[nH]c2ccccc12)Nc1ccc(Nc2ccccc2)cc1 | nt | 8.8 | -7.6 | 17.1* | nt | 12.8
Oc1ccc(N=Nc2nc(-c3ccccc3)c(-c3ccccc3)[nH]2)cc1 | -2.8 | -21.5 | 2.2 | 36.6* | 15.6 | -0.7
CCc1ccccc1NNC(=O)c1snnc1C | nt | 1.7 | 1.7 | 17.1* | -2.3 | 3.6
CC(=NNC(=O)c1cccs1)c1ccc2c(c1)OCCO2 | 2.9 | -5.5 | 4.0 | 1.2 | 1.7 | nt
CC(C)(C)OC(=O)N1CCCN(C(c2cc3ccccc3o2)c2nnnn2C(C)(C)C)CC1 (stereo not drawn) | nt | -3.0 | 1.7 | -3.1 | nt | nt
COc1cc2c(cc1OC)C(c1cccc(OC)c1OC)CC(=O)N2 (stereo not drawn) | 1.8 | -2.8 | -0.2 | 0.4 | 4.4 | nt
COC(=O)c1cc2c(c3c4cc(C)ccc4n(S(=O)(=O)c4ccc(C)cc4)c13)C(=O)N(C)C2 | nt | -2.3 | -1.2 | -0.2 | nt | nt
Cc1ccc(C(=O)O)cc1NC(=O)CSc1nnc(-c2ccccc2F)n1C1CCCCC1 | 2.4 | -2.1 | 0.6 | 18.7* | 2.5 | 2.4
COc1ccc(N(CC(=O)NC2CCCC2)C(=O)Cn2nnc(-c3ccc(C)o3)n2)cc1 | -9.0 | 3.1 | 0.7 | 18.0* | nt | -1.6
CC(C)(C)C(=O)NCC12C=CC(O1)C1C(=O)N(c3ccccc3)C(=O)C12 (stereo not drawn) | 7.7 | 13.1 | -2.9 | -0.5 | 3.5 | nt
O=C1NC[C@@H](CCCCN2CCN(Cc3ccccc3)C(=O)C2=O)N(CCC2CCCCC2)C1=O | nt | -4.3 | -14.8 | 18.3* | nt | 5.1
CC(C)c1ccc(NC(=S)Nc2cccc3ccccc23)cc1 | -6.2 | -1.3 | 0.9 | 17.6* | 2.6 | 4.8
Cc1ccc(NS(=O)(=O)c2ccc3[nH]c(=O)c(=O)[nH]c3c2)cc1Cl | -8.3 | -14.3 | 7.0 | -5.9 | 18.6 | nt
COc1ccc(C(=O)C[n+]2ccccc2/C=N/O)cc1 | 0.7 | -1.5 | -2.1 | 18.2* | 2.2 | 6.1
CCn1c2ccccc2c2cc(NC(=O)COC(=O)c3ccc(O)cc3)ccc21 | -6.4 | -5.4 | 5.7 | 17.1* | 32.8* | -9.7
COc1cccc(C(=O)/C=C/Nc2cc(C)ccc2O)c1 | 5.3 | 7.4 | 2.1 | 22.8* | 2.6 | -4.1
c1ccc2c(-c3c[nH]c4ccccc34)c3ccccc3nc2c1 | -44.2 | -25.8 | 0.9 | -4.2 | -0.3 | nt
COC(=O)CC1CCc2cc(C)cc(C(=O)CC(C)C)c2O1 (stereo not drawn) | nt | 9.7 | nt | 6.5 | nt | nt
Cc1[nH]c2ccccc2c1/C=N/Nc1nc(Nc2ccccc2)nc(N2CCOCC2)n1 | -3.4 | 12.1 | 7.3 | 31.8* | 17.0 | 16.7
Cc1ccc(NC(=O)COC(=O)c2cc(-c3cccs3)nn2-c2ccccc2)cc1[N+](=O)[O-] | -4.4 | -1.7 | -0.6 | 6.3 | 6.4 | nt
SMILES | HTRA1 inhibitor | ABHD4 inh | TCR CD3 inh | SIAE inh | pPAFAH inh | SIAE inh conf
Cc1ccc(N/N=C(\C#N)C(N)=S)c(C)c1 | -0.4 | 4.6 | 7.2 | 54.0* | 3.7 | 0.5
C[C@@H]1CCN(C2CC2)S(=O)(=O)c2c(cccc2N2CC[C@@H](O)C2)O1 | nt | -5.3 | nt | -1.5 | nt | nt
CC1CCC/C(=N/NC(=O)c2ccccc2-n2cccc2)C1 (stereo not drawn) | -1.4 | 0.1 | 3.1 | 42.4* | -8.4 | 7.7
COc1ccc(/C=C2\Oc3cc(OCC(=O)N4CCC[C@H]4C(=O)O)ccc3C2=O)c(OC)c1 | -11.2 | nt | nt | nt | -5.7 | nt
CC(=O)NC(C1C(=O)CC(C)(C)CC1=O)(C(F)(F)F)C(F)(F)F | -6.6 | -3.0 | 7.4 | -1.7 | 6.7 | nt
CCn1c(=O)n(CC(=O)N2CCCN(Cc3ccccc3)CC2)c(=O)c2ccccc21 | nt | 3.5 | nt | -7.3 | nt | nt
C[C@@H]1OCN(C)[C@H]2C[C@H]3c4[nH]c5cccc(-c6ccc7c(c6)OCO7)c5c4CCN3C[C@@H]12 | nt | 13.9 | nt | 8.4 | nt | nt
COc1ccccc1N1C(=O)c2ccc(C(=O)Nc3ccc(C(=O)O)cc3)cc2C1=O | 1.6 | -7.3 | -4.8 | 6.3 | 1.0 | nt
O=C(NCCc1c[nH]c2ccccc12)C(=O)c1c[nH]c2ccccc12 | -19.2 | -7.9 | 6.4 | 26.6* | 10.0 | -4.6
O=C(NNc1ccc([N+](=O)[O-])cc1[N+](=O)[O-])c1ccco1 | 6.0 | nt | nt | nt | 7.1 | nt
O=C(Nc1ccc(F)cc1)OC1CC2CC1[C@H]1CCCCN1C2 (stereo partly drawn) | nt | 5.4 | nt | 5.4 | nt | nt
CN(C)c1ccc(Cn2c(=O)n(Cc3ccc(C(=O)NCC4COC4)cc3)c(=O)c3ccccc32)cc1 | nt | 5.4 | nt | 3.0 | nt | nt
CC(C)Cc1nnc(NS(=O)(=O)c2ccc(Cl)cc2)s1 | -5.4 | -1.2 | -1.7 | 26.6* | -2.0 | 0.4
COc1ccccc1OCC(=O)N(Cc1nc(-c2ccc(Cl)cc2)no1)C(C)C | -7.9 | -8.8 | -1.4 | -2.6 | 9.9 | nt
COc1ccc(NC(=O)n2ncc3c(C)cccc32)cc1OC | -8.5 | -3.2 | -0.5 | 17.4* | 3.9 | -1.7
Cc1ccccc1-c1cc(=O)c2c(O)cccc2o1 | -6.0 | 1.6 | -0.1 | -4.7 | 3.4 | nt
Cc1nc(Cl)c(N=Cc2cccc([N+](=O)[O-])c2)c(Cl)n1 | 2.1 | 5.6 | 3.2 | 17.7* | -1.2 | 0.2
Cc1ccc(C)c(NC(=O)c2cc(-c3ccc(Cl)cc3)nc3ccccc23)c1 | nt | 3.8 | nt | -1.1 | nt | nt
Cc1cccc(NC(=O)CN2C(=O)N/C(=C/c3cc(C)n(C(C)C)c3C)C2=O)c1 | 0.8 | -2.5 | 5.4 | 22.8* | 8.2 | 1.0
CC(C)CC(C(=O)Nc1cccc(O)c1)N1C(=O)c2ccccc2C1=O (stereo not drawn) | -5.6 | -2.8 | -14.2 | -1.5 | 10.6 | nt
O=S(=O)(c1ccccc1Cl)N1CCC(O)(c2cccnc2)CC1 | -0.3 | -3.6 | 5.5 | 19.8* | 5.3 | 2.0
CCOC(=O)c1c(OCC)[nH]c2c1cc(O)c1ccccc12 | 6.2 | 27.7 | 12.4 | 27.6* | 27.1* | 16.4
Cc1occc1C(=O)NNC(=S)Nc1cccc([N+](=O)[O-])c1 | 4.3 | 7.7 | 3.8 | 21.8* | 5.1 | 3.1
